Apaf1 activ: human Apaf-1 activation; O14727; Apaf-1 apoptosome caspase-3 activation, DEVD-Rh110 fluorescence; hits give low values; activity change, negative = activation, % at 20 µM; 0.31% of 330,000 active; AID 489031;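 active means activity change at or below -40% at 20 µM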
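System: Reconstituted apoptosome of Apaf-1, cytochrome c, caspase-9, procaspase-3 | Reagent: dATP, cytochrome c, and (Z-DEVD)2-Rh110 caspase-3 substrate | Times: 30 min compound preincubation and 50 min reaction, both room temperature | Detection: Caspase-3-released Rh110 fluorescence, 540 nm emission, 480 nm excitation | Measure: Caspase-3 activity via Apaf-1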
Rh110 interf act: interferes with Rh110 fluorescence, flagging false Apaf-1 activators; fluorescence interference (activity change), % at 20 µM, hits read low; shares compounds with Apaf1 activ; AID 504616; 980 tested, under 10 active; Rh110 fluorescence interference, quenched caspase reaction, Ex480/Em540;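 active means mean activity change at or below -40% when tested at 20 µM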
Apaf-1 act conf: confirmation of human Apaf-1 activators | shares compounds with Apaf1 activ | reconstituted apoptosome caspase-3 activity, DEVD-Rh110 fluorescence; hits give low values | activity change, negative = activation, % at 20 µM | 5% of 980 active;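 active means mean activity change at or below -40%, meaning activation of 40% or more, at 20 µM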
Fluor interf act: shows fluorescence interference in the Apaf-1 activator assay format; shares compounds with Apaf1 activ; fluorescence interference counterscreen; EC50, µM; 55 tested, under 10 active; call rule not given here
* marks the source's active call; other numbers are inactive results. Only a sample is shown.

For O=C(COc1ccccc1[N+](=O)[O-])N/N=C/c1ccncc1 the results were Apaf1 activ -53*, Rh110 interf act 9 and Apaf-1 act conf 15.
For Cc1ccc(C(=O)NC(=S)Nc2cccc3nsnc23)cc1 the results were Apaf1 activ 59.
Screening C#CCOCCOCCOCCNc1nc(N2CCN(C(=O)CCCCCCCCCCNC(=O)Cn3cc(CCCCCN)nn3)CC2)nc(N2CCN(C(=O)CCCCCCCCCCNC(=O)[C@@H](CCC(=O)O)n3cc(CCCCCN)nn3)CC2)n1 returned Apaf1 activ 59.
COc1ccc(CC(=O)N(Cc2ccccc2)c2ccc(C)cc2)cc1S(=O)(=O)N1CCOCC1 was read as Apaf1 activ 43.
C#CCOCCOCCOCCNc1nc(N2CCN(C(=O)CCCCCCCCCCNC(=O)[C@H](CCCCN)n3cc(C[C@@H](C)CC)nn3)CC2)nc(N2CCN(C(=O)CCCCCCCCCCNC(=O)[C@@H]([C@H](C)O)n3cc(C)nn3)CC2)n1 was read as Apaf1 activ 58.
Screening CCOc1ccc(/C=N/OCC(=O)Nc2cc(S(=O)(=O)N3CCOCC3)ccc2OC)cc1 returned Apaf1 activ -55*, Rh110 interf act -2 and Apaf-1 act conf 14.
COc1ccc(C(CCN2CCCC(C)C2)c2c(OC)cc(OC)c3c(-c4ccccc4)cc(=O)oc23)cc1 (stereo not drawn) was read as Apaf1 activ 54.
O=C(NCCCn1ccnc1)c1cc(Cl)cc(Cl)c1 was read as Apaf1 activ -106*, Rh110 interf act -38 and Apaf-1 act conf 7.
For CC(=O)NC1=C(N(C)C2CCS(=O)(=O)C2)C(=O)c2ccccc2C1=O (stereo not drawn) the results were Apaf1 activ 54.
For CCc1ccc2nc(N(CCCN(C)C)C(=O)c3ccc(S(=O)(=O)N(C)C4CCCCC4)cc3)sc2c1 the results were Apaf1 activ 54.
For C[C@H]1CN([C@@H](C)CO)C(=O)Cc2cc(NC(=O)CCC(F)(F)F)ccc2O[C@H]1CN(C)Cc1ccc(-c2ccccc2)cc1 the results were Apaf1 activ 41.
`Cc1ccc(N(CC(N)=O)C2SC(=O)N(C)C2=O)cc1` (stereo not drawn) gave Apaf1 activ -488*, Rh110 interf act 8 and Apaf-1 act conf 12.
For Fc1ccc(NC(=S)Nc2cccc3cnccc23)cc1 the results were Apaf1 activ 95.
`COc1cc(Cn2c(N)c(C#N)c3nc4ccccc4nc32)cc(OC)c1` gave Apaf1 activ 58.
NC1(C#Cc2ccc3c(=O)c4ccccc4sc3c2)CCCCC1 was read as Apaf1 activ 60.
For COC(=O)c1nn(-c2ccc(OC)cc2)c(=O)cc1Sc1ccc(C)cc1 the results were Apaf1 activ -333*, Rh110 interf act -4 and Apaf-1 act conf 12.
For N#C/C(=C\c1ccc(OCc2ccc(Cl)cc2)cc1)C(=O)Nc1cccc(C(=O)O)c1 the results were Apaf1 activ -202*, Rh110 interf act 13, Apaf-1 act conf -71* and Fluor interf act >100.
CCc1nnc(NC(=O)c2ccc(S(=O)(=O)N3CCCCC3)cc2)s1 was read as Apaf1 activ 55.
Screening COc1ccc(CN2C(=O)c3cccnc3C2=O)cc1S(=O)(=O)N1CCOc2ccccc21 returned Apaf1 activ -52*, Rh110 interf act 14 and Apaf-1 act conf 20.
Cc1ccc(NC(=O)N(CCC#N)Cc2ccccc2)cc1 was read as Apaf1 activ -471*, Rh110 interf act -13 and Apaf-1 act conf 2.
Screening Cc1ccc(C(=O)N/C(=C\c2ccc(-c3ccccc3[N+](=O)[O-])o2)C(=O)NCCCN2CCOCC2)cc1 returned Apaf1 activ 65.
For Cc1ccc(C)c(S(=O)(=O)C(C#N)c2nc3ccccc3nc2N2CCCC2)c1 (stereo not drawn) the results were Apaf1 activ 87.
Screening O=C1c2ccccc2C(=O)C1c1ccc2ccccc2n1 returned Apaf1 activ -334*, Rh110 interf act 6 and Apaf-1 act conf 5.
COc1ccc(C2=NN(c3ccccc3)C(=O)/C2=C\c2ccc(O)c(OC)c2)cc1 was read as Apaf1 activ 90.
`COc1ccc(-c2nc(-c3ccccc3)c(-c3cccs3)[nH]2)cc1OC` gave Apaf1 activ -373*, Rh110 interf act 2 and Apaf-1 act conf 15.
For Cc1[nH]n(-c2ccccc2)c(=O)c1/C=N/N(C)c1ccccc1 the results were Apaf1 activ 80.
`Cc1cccc(S(=O)(=O)C(C#N)c2nc3ccccc3nc2N2CCCC2)c1` (stereo not drawn) gave Apaf1 activ 55.
`CCN(CC)C(=O)[C@H]1C[C@H](CC(=O)NCc2cccc(C(F)(F)F)c2)C(=O)N2CCc3c([nH]c4ccc(Cl)cc34)[C@]12C` gave Apaf1 activ 46.
CC1=NN(c2ccc(Br)cc2)C(=O)/C1=C/c1cccs1 was read as Apaf1 activ 96.
Screening Oc1c(Cl)cc(Cl)c2c1NCCC2 returned Apaf1 activ 47.
Screening COc1ccc(-c2noc(COc3ccc4ccccc4c3Br)n2)cc1OC returned Apaf1 activ -136*, Rh110 interf act 0 and Apaf-1 act conf 7.
